Measurements taken from ChEMBL document CHEMBL1121994, “Ammonium 7H-purin-6-yl 1-Thio-beta-D-glucopyranosiduronate, a latent, selective anticancer agent” (J Med Chem, 1982).

How the values were obtained:
Format in all cases: ADME
[1] = Maximum velocity was determined at pH 3.38
How it was run: (§1)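 Bovine β-glucuronidase in 0.1 M potassium acetate buffer, μ = 0.1 M (KCl), 30 °C. Substrate 4.0×10⁻⁴ to 4.8×10⁻³ M final. Enzyme (30 FU; 42 000 FU when substrate was given in Me₂SO) was added after 20 min; at pH 3.38 the substrate was also added after 20 min. Initial rates came from ΔA/min at 324 nm (Δε = 2×10⁴ M⁻¹cm⁻¹), in duplicate. Vmax was normalized per Fishman unit.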

[2] = Maximum velocity was determined at pH 4.4; how it was run: as §1
[3] = Maximum velocity was determined at pH 4.7; how it was run: as §1
[4] = Maximum velocity was determined at pH 5.58; how it was run: as §1
[5] = organism: Bos taurus; assay: Michaelis constant for hydrolysis catalyzed by Bovine Liver beta-Glucuronidase at pH 3.38; settings: cattle; how it was run: as §1
[6] = organism: Bos taurus; assay: Michaelis constant for hydrolysis catalyzed by Bovine Liver beta-Glucuronidase at pH 4.40; settings: cattle, pH 4.4; how it was run: as §1
[7] = organism: Bos taurus; assay: Michaelis constant for hydrolysis catalyzed by Bovine Liver beta-Glucuronidase at pH 4.7; settings: cattle; how it was run: as §1
[8] = organism: Bos taurus; assay: Michaelis constant for hydrolysis catalyzed by Bovine Liver beta-Glucuronidase at pH 5.58; settings: cattle; how it was run: as §1
[9] = Maximum velocity was determined at pH 4.40; settings: pH 4.4; how it was run: as §1

| SMILES | Vmax [1] | Vmax [2] | Vmax [3] | Vmax [4] | Vmax / Km [5] | Vmax / Km [6] | Vmax / Km [7] | Vmax / Km [8] | Vmax [9] |
| --- | --- | --- | --- | --- | --- | --- | --- | --- | --- |
| NC(=O)C1OC(Sc2[nH]cnc3ncnc2-3)C(O)C(O)C1O (stereo unspecified) | 7.85e-11 | 1.24e-10 | 9.85e-11 | 8.8e-11 | 8.8e-9 | 1.06e-8 | 1.06e-8 | 1.04e-8 |  |
| N.O=C(O)C1OC(Sc2[nH]cnc3ncnc2-3)C(O)C(O)C1O (stereo unspecified) | 3.73e-8 |  | 3.92e-8 | 2.18e-8 | 0.000659 | 0.000409 | 0.000297 | 0.0000951 | 3.95e-8 |
